The species entered for assay [1] is Rattus norvegicus. Kind of assay: To inhibit high affinity uptake of [3H]dopamine (DA) into nerve endings (synaptosomes) prepared from various regions of the rat brain. The assay is classed as functional. Summed up:
(§1)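 Radiolabelled monoamine uptake inhibition. Six drug concentrations, each in triplicate, chosen from preliminary screens to bracket the approximate IC50.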

Assay [2] has as its target T1, Sodium-dependent dopamine transporter (Rattus norvegicus, UniProt P23977). Kind of assay: Inhibition of high affinity uptake of [3H]dopamine into nerve endings (synaptosomes) prepared from various regions of the rat brain. The assay is classed as subcellular. Summed up: as §1
For assay [3], the target named is T1, Sodium-dependent dopamine transporter. Kind of assay: Inhibition of [3H]mazindol binding to dopamine transporter of rat striatal membranes. The assay is classed as cell membranes, Membrane.
The species named for assay [4] is Rattus norvegicus. Kind of assay: To inhibit high affinity uptake of [3H]5-HT into nerve endings (synaptosomes) prepared from various regions of the rat brain. The assay is classed as functional. Summed up:
as §1

The species named for assay [5] is Rattus norvegicus. Kind of assay: To inhibit high affinity uptake of [3H]NE into nerve endings (synaptosomes) prepared from various regions of the rat brain. The format is functional. Summed up:
as §1

T1 sequence (P23977 whole entry): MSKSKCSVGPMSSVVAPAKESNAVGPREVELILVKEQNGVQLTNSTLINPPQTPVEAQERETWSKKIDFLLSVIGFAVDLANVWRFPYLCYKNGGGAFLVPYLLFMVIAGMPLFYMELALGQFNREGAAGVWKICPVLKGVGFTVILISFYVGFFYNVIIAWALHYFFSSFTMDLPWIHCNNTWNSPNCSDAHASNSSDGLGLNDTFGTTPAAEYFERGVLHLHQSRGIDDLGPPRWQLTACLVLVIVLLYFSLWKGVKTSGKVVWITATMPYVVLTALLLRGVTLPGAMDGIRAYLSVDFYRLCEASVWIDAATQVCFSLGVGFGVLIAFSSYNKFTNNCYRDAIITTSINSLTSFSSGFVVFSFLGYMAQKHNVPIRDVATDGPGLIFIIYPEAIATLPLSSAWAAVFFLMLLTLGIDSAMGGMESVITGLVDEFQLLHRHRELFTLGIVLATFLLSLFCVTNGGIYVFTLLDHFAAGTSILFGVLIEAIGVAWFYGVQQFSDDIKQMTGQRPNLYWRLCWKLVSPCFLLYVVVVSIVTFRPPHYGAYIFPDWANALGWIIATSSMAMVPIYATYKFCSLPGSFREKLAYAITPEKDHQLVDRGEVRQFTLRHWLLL

Usually Ki stands for the dissociation constant of the complex between target and ligand, obtained from inhibition or displacement. On to `Cc1ccc(C2C[C@H]3CC4OC(=O)C2C4N3C)cc1` (stereo partly drawn), for which affinity in the assay filed under Rattus norvegicus [1] was put at a Ki of 25000 nM.

Regarding `CCCC1C2CC[C@H](C[C@@H]1c1ccc(C)cc1)N2C` (stereo partly drawn), the Ki in assay [2] was determined as 51.8 nM; in assay [3], 21 nM; in the assay listed under Rattus norvegicus [4] it was 80.2 nM; in the assay filed under Rattus norvegicus [5], 6.3 nM.

On to `COC(=O)[C@@H]1C2CC[C@H](C[C@@H]1c1ccccc1)N2C`, for which the Ki stood at 89.4 nM in assay [3], 173 nM in the assay listed under Rattus norvegicus [4] and 37.2 nM in the assay filed under Rattus norvegicus [5].

On to `COC(=O)[C@H]1C2C(O)C[C@H](C[C@@H]1c1ccc(C)cc1)N2C` (stereo partly drawn), for which the inhibition constant Ki in assay [2] turned out to be 5600 nM; in assay [3], 2900 nM; in the assay listed under Rattus norvegicus [4] it was 3000 nM; in the assay filed under Rattus norvegicus [5], 1000 nM.

Consider `COC(=O)[C@@H]1C2C[C@H](O)[C@H](C[C@@H]1c1ccc(C)cc1)N2C`, for which the Ki amounted to 6700 nM in the assay filed under Rattus norvegicus [4] and 154 nM in the assay filed under Rattus norvegicus [5].

As to `COC(=O)[C@H]1C2[C@H](O)C[C@H](C[C@H]1c1ccc(C)cc1)N2C`, the results for the Ki (in assay [3]; in the assay filed under Rattus norvegicus [5]) were 135 nM and 60.9 nM, respectively.

For `COC(=O)[C@@H]1C2C(O)C[C@H](C[C@@H]1c1ccc(C)cc1)N2C` (stereo partly drawn), the Ki in assay [2] was 39.2 nM; in assay [3], 25.2 nM; in the assay filed under Rattus norvegicus [4] it was 581 nM; in the assay listed under Rattus norvegicus [5], 44.7 nM.

As to `COC(=O)[C@H]1C2[C@@H](O)C[C@H](C[C@H]1c1ccc(C)cc1)N2C` (stereo in doubt; 14b), the Ki in assay [2] was 2900 nM; in assay [3], 1400 nM; in the assay listed under Rattus norvegicus [4] it was over 100000 nM; in the assay filed under Rattus norvegicus [5], 300 nM.

For `COC(=O)[C@H]1C2[C@@H](O)C[C@H](C[C@H]1c1ccc(C)cc1)N2C` (stereo in doubt; 19b), the Ki in assay [2] was determined as 676 nM; in assay [3], 540 nM.

Consider `COC(=O)[C@H]1[C@@H](OC(=O)c2ccccc2)C[C@@H]2CC[C@H]1N2C` [COCAINE], for which the inhibition constant Ki was 155 nM in the assay listed under Rattus norvegicus [4] and 108 nM in the assay listed under Rattus norvegicus [5].

For the origin of these results see ChEMBL document CHEMBL1133630, “Chemical synthesis and pharmacology of 6- and 7-hydroxylated 2-carbomethoxy-3-(p-tolyl)tropanes: antagonism of cocaine's locomotor stimulant effects” (J Med Chem, 2000).
